What was measured:
[1] = molecular target: T1, Neuronal acetylcholine receptor; alpha4/beta2 (Rattus norvegicus) (UniProt P09483+P12390); experiment: In vitro inhibition of [3H]cytisine binding in rat brain tissue at Nicotinic acetylcholine receptor alpha4-beta2 at 100 uM; assay type: tissue-based
[2] = molecular target: T2, Neuronal acetylcholine receptor; alpha4/beta2 (Rattus norvegicus, UniProt P09483+P12390); experiment: In vitro binding affinity by inhibiting [3H]cytisine binding in rat brain tissue at Nicotinic acetylcholine receptor alpha4-beta2; assay type: tissue-based
T2 sequence (P09483 whole entry): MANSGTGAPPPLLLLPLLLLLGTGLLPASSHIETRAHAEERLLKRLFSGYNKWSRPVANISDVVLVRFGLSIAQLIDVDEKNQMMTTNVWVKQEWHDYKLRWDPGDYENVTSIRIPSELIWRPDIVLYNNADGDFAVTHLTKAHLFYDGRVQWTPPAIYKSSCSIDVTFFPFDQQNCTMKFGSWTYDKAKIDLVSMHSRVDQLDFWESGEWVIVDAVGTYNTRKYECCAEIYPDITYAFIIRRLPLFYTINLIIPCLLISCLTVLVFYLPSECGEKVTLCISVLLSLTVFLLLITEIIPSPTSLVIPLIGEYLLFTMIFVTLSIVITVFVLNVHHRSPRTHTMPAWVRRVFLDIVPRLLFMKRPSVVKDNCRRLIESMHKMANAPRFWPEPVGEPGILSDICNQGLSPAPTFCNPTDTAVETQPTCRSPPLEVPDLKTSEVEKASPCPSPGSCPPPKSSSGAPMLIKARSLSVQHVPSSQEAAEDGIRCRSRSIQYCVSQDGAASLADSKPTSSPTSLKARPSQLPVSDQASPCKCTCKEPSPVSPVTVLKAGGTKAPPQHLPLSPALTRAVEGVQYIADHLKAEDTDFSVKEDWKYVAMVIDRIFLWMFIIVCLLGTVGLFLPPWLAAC
T2 sequence (P12390 whole entry): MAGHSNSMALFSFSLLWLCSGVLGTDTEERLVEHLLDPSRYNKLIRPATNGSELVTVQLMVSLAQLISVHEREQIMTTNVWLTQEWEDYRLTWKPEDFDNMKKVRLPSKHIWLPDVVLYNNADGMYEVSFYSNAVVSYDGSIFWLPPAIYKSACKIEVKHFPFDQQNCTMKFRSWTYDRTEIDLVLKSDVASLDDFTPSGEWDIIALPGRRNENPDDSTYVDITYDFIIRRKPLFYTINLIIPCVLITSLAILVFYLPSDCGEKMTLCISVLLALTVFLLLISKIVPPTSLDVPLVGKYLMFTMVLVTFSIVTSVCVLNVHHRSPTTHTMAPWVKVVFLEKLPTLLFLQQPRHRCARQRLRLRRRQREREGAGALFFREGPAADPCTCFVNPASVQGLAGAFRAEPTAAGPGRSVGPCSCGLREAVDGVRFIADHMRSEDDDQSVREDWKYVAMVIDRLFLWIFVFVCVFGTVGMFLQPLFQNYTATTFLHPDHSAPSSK

[3] = molecular target: T1, Neuronal acetylcholine receptor; alpha4/beta2 (Rattus norvegicus); experiment: In vitro % inhibition of [3H]cytisine binding in rat brain tissue at Nicotinic acetylcholine receptor alpha4-beta2 at 100 uM; assay type: tissue-based
[4] = molecular target: T2, Neuronal acetylcholine receptor; alpha4/beta2; experiment: in vitro binding affinity by inhibiting [3H]cytisine binding in rat brain tissue at Nicotinic acetylcholine receptor alpha4-beta2
[5] = molecular target: T2, Neuronal acetylcholine receptor; alpha4/beta2; experiment: In vitro binding affinity by inhibiting [3H]dopamine release in rat brain tissue at Nicotinic acetylcholine receptor alpha4-beta2; assay type: functional, tissue-based
[6] = test system: Mus musculus; experiment: In vivo analgesic agonist activity after subcutaneous administration, using tail-flick assay; assay type: functional; details: sc
How it was run: (§1)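 Male CD-1 mice (25-35 g) were dosed subcutaneously on the back at 10 mL/kg. Tail-flick latency to a focused light beam was read by photocell as the mean of two trials, with a 12 s cutoff. Percent effect was (test − baseline)/(12 − baseline latency). ED50 with CI95 came from nonlinear regression of dose-response curves.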

[7] = test system: Mus musculus; experiment: In vivo analgesic agonist activity after subcutaneous administration, using hotplate assay; assay type: functional; details: sc
How it was run: (§2)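 Male CD-1 mice (25-35 g) were dosed subcutaneously on the back at 10 mL/kg. Hotplate held at 52 °C; latency was timed to hind-paw lick or jump. Percent effect was calculated as (test − baseline latency)/(12 − baseline latency). ED50 with CI95 came from nonlinear regression of dose-response curves.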

[8] = molecular target: T1, Neuronal acetylcholine receptor; alpha4/beta2 (Rattus norvegicus); experiment: In vitro inhibition of [3H]cytisine binding in rat brain tissue at Nicotinic acetylcholine receptor alpha4-beta2; assay type: tissue-based; details: concentration not given here
How it was run: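 Membranes were spun at 35 000g and resuspended. They were preincubated on ice for 5 min with test drug, then given 3.5 nM [3H]cytisine for 90 min at 2 °C. Nonspecific binding was taken with 1 mM (-)-nicotine. Drug concentrations were run in triplicate, with filtration and scintillation counting.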

[9] = test system: Mus musculus; experiment: In vivo analgesic activity was measured in mouse upon subcutaneous administration using hotplate assay; assay type: functional; details: sc; how it was run: as §2
[10] = test system: Mus musculus; experiment: In vivo analgesic activity was measured in mouse upon subcutaneous administration using tail-flick assay; assay type: functional; details: sc; how it was run: as §1
[11] = molecular target: T2, Neuronal acetylcholine receptor; alpha4/beta2; experiment: In vitro binding affinity by inhibiting [3H]dopamine release in rat brain tissue at aNicotinic acetylcholine receptor alpha4-beta2; assay type: functional, tissue-based
How it was run: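 Striatal slices (250 µm) from male Sprague-Dawley rats were loaded with 15 nM [3H]dopamine plus 0.1 mM ascorbic acid at 37 °C for 30 min in oxygenated Krebs-HEPES buffer pH 7.4, with domperidone present after loading. Slices were superfused with a 2 min test-drug pulse (S1), then 10 mM K+ for 2 min (S2). Five drug concentrations were used; S1/S2 fractional release ratios gave EC50.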

Question: For `c1ccc(N2C3CCC2CC3)nc1`, which inhibition [1] is on record?
Answer: < 50%

Question: With `c1cncc(CCN2C3CCC2CC3)c1` as the compound, how does the Ki [2] read?
Answer: 2230 nM

Question: Which inhibition [3] does the source give for `Cc1ccc(N2C3CCC2CC3)cc1` here?
Answer: < 50%

Question: Which inhibition [1] does the source give for `c1cc(N2C3CCC2CC3)ccn1` here?
Answer: < 50%

Question: With `Ic1ccc(N2C3CCC2CC3)nc1` as the compound, how does the inhibition [1] read?
Answer: < 50%

Question: `c1cc(CN2C3CCC2CC3)ccn1` was tested. Which inhibition [1] did it give?
Answer: < 50%

Question: Which results are given for `O=c1cccc2n1C[C@@H]1CNC[C@H]2C1` [CYTISINICLINE]?
Answer: Ki [4]: 4.2 nM; EC50 [5]: 8.8 nM

Question: Which inhibition [1] does the source give for `c1cncc(N2C3CCC2CC3)c1` here?
Answer: < 50%

Question: With `Clc1ccc(C2CC3CCC2N3)cn1` (stereo in doubt; 1) [EPIBATIDINE] as the compound, how does the ED50 [6] read?
Answer: 0.00046 mg/kg

Question: And the ED50 [7]?
Answer: 0.00072 mg/kg

Question: For `COc1ccc(N2C3CCC2CC3)cn1`, which inhibition [1] is on record?
Answer: < 50%

Question: For `c1ccc(CN2C3CCC2CC3)nc1`, which Ki [2] is on record?
Answer: 31300 nM

Question: What does the source list for `Clc1ccc(CN2C3CCC2CC3)cn1`?
Answer: ED50 [6]: 11.1 mg/kg; ED50 [7]: 12.2 mg/kg; Ki [2]: 245 nM; EC50 [5]: 79 nM

Question: Which inhibition [1] does the source give for `c1ccc2c(N3C4CCC3CC4)cncc2c1` here?
Answer: < 50%

Question: How did the inhibition [1] turn out when `c1ccc2ncc(N3C4CCC3CC4)cc2c1` was run?
Answer: < 50%

Question: Which inhibition [8] does the source give for `c1ccc2nc(CN3C4CCC3CC4)ccc2c1` here?
Answer: < 50%

Question: How did the ED50 [9] turn out when `c1cncc(CN2C3CCC2CC3)c1` was run?
Answer: 5.36 mg/kg

Question: And the ED50 [10]?
Answer: 12.4 mg/kg

Question: And the Ki [2]?
Answer: 98 nM

Question: What about the EC50 [11] of the same compound?
Answer: 1.4 nM

Reference: ChEMBL document CHEMBL1135501, “Synthesis and biological evaluation at nicotinic acetylcholine receptors of N-arylalkyl- and N-aryl-7-azabicyclo[2.2.1]heptanes” (J Med Chem, 2002)
